pIC50: −log10 of the molar value.

The source of these data is PMC5484535 (Bioorganic & medicinal chemistry, 2016).

In one series the test system is SW156. Briefly: Anti-proliferation in SW156 renal cell carcinoma cells. Type of series: cell-based. The conditions noted are these: read-out: Cellular IC50s Kidney SW156.
In a further series the test system is PANC-1. Description: Anti-proliferation in PANC-1 pancreatic cancer cells. Type of series: cell-based. The following applies: Homo sapiens, PANC-1, read-out: Cellular IC50s Pancreas PANC-1.
Another series deals with URMC6. Description: Anti-proliferation in URMC6 renal cell carcinoma cells. The conditions noted are these: read-out: Cellular IC50s Kidney URMC6. Type of series: cell-based.
A further series relates to H358 cells. Briefly: Anti-proliferation in H358 NSCLC cells. It is filed as cell-based. The conditions noted are these: 72 h, in words. A digest of the protocol: (§1)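 Cells seeded at 2000 cells/well and left 48 h before drug addition at varying doses. After 72 h incubation, viability was read by CellTiter-Glo luminescence. Growth-inhibition IC50 values were calculated from dose-response curves.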

Another series deals with T1, TAK1 (Homo sapiens, UniProt O43318).
T1 sequence (O43318 1-606): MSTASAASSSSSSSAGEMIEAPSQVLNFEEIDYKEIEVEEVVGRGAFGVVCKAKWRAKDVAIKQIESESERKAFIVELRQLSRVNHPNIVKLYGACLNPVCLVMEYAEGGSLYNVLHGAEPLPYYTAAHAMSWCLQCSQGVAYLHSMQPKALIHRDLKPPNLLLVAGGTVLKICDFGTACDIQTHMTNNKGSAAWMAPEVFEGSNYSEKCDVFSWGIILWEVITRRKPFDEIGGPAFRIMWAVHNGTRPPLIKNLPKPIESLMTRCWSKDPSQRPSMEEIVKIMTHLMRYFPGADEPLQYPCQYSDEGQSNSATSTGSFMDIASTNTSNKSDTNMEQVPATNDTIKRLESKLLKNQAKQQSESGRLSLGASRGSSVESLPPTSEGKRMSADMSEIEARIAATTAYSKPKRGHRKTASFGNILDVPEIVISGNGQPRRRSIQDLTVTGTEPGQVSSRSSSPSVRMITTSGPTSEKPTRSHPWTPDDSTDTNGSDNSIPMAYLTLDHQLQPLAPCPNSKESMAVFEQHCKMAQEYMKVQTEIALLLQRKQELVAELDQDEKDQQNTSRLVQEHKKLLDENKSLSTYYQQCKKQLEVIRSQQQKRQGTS
Description: Competitive pulldown of TAK1 with biotinylated probe 27 in H358 and H23 cells. Type of series: cell-based. The conditions noted are these: 6 h, washout, lysate + 1 μM 27; for blocking of labeling of TAK1 by 27: 10 μM compound; for labeling of TAK1 by 27 after pre-treatment of cells: 1 μM compound; for effect on labeling of TAK1 by 27: 1 or 10 μM compound. Put shortly: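 H358 and H23 NSCLC cells (KRAS G12C) were exposed to test compound at 1 or 10 μM for 6 h. Drug medium was removed, and cells were rinsed twice with cold PBS and lysed in MPER buffer. Lysates were incubated overnight at 4 °C with 1 μM biotinylated probe and pulled down on streptavidin beads. Recovered TAK1 was detected by immunoblotting.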

The subject of series [1] is synovial fibroblasts from an RA patient (RA2159). Description: Cytokine secretion by activated RA synovial fibroblasts. Type of series: cell-based, human. The following applies: TNFα, IL-1α or Poly(I:C) activation. Put shortly: (§2)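 Primary human RA synovial fibroblasts (lot RA2159) were seeded at 1000 cells/well, grown ~24 h, then starved overnight and ~4 h in 0.1% BSA. Pooled supernatants (duplicates) were diluted 1:3 for 48-analyte Luminex measurement and iMLR modeling.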

The test system of a further series is H23 cells. Description: Anti-proliferation in H23 NSCLC cells. Type of series: cell-based. The conditions noted are these: 72 h, in words. Put shortly:
as §1

The test system of series [2] is synovial fibroblasts from an RA patient (RA2159). Description: FGF-basic secretion by TNFα-activated RA synovial fibroblasts. It is filed as cell-based, human. The conditions noted are these: TNFα-activated SF. Put shortly:
as §2

In a further series the test system is KRAS^G12D Ba/F3 cells. Briefly: Anti-proliferation in KRAS^G12D Ba/F3 cells. Type of series: cell-based. The following applies: 2 vs 8, 25 vs 26.
For a further series, the target named is panel of 456 kinases. Description: KinomeScan ATP-site competition binding panel. The following applies: 1 and 10 μM.
For series [3], the system named is synovial fibroblasts from an RA patient (RA2159). The following applies: TNFα but not IL-1α or Poly(I:C) ref 24; cited from earlier work.
In series [4] the test system is SW620, SK-CO-1, PANC-1, AsPc-1, SW156, URMC6. Description: Anti-proliferation across six colon, pancreas and kidney cancer lines. It is filed as cell-based. The following applies: read-out: IC50 values against all lines except PANC-1.
A further series has as its target T2, MAP2K6 (Homo sapiens, UniProt P52564).
T2 sequence (P52564 1-334): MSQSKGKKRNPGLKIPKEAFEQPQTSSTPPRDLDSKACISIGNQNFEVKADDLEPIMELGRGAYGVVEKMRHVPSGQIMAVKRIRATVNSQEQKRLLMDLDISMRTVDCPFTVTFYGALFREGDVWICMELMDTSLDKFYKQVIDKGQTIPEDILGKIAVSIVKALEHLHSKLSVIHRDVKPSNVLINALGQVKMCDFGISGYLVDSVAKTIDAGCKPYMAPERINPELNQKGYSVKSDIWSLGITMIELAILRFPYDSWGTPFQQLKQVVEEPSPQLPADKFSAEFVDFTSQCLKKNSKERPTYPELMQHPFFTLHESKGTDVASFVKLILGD
Description: KiNativ live-cell profiling in SK-CO-1 cells. It is filed as binding. The following applies: read-out: Inhibition (%) MAP2K6.

The target in another series is T3, ZAP70 (Homo sapiens, UniProt P43403).
T3 sequence (P43403 1-619): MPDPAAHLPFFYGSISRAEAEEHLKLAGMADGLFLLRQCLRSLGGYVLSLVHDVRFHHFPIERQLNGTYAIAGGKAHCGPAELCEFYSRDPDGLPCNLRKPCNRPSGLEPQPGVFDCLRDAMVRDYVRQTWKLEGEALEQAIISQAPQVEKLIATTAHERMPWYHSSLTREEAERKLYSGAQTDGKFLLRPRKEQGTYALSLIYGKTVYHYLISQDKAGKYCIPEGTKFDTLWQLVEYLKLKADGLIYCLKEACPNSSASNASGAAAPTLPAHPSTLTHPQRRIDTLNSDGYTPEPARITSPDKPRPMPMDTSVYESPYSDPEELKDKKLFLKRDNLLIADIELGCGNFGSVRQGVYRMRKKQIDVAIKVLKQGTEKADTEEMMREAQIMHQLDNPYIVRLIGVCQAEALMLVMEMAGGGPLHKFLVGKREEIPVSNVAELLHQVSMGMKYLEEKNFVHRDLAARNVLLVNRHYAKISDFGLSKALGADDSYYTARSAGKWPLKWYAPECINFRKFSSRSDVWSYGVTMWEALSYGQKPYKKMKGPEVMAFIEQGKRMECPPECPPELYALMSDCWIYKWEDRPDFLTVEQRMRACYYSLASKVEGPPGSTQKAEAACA
Briefly: KiNativ live-cell profiling in SK-CO-1 cells. Type of series: binding. The conditions noted are these: read-out: Inhibition (%) ZAP70.

On to `Cn1cnc2c(F)c(Nc3ccc(Br)cc3Cl)c(C(=O)NOCCO)cc21` [AZD], for which the pIC50 with SW156, in the series on PANC-1 and in the series on URMC6 was under 4.00 throughout.

As to `CC(C)Nc1cc(-c2c[nH]c(C(=O)N[C@H](CO)c3cccc(Cl)c3)c2)c(Cl)cn1` [BVD], the pIC50 in the series with PANC-1 and with URMC6 was under 4.00 each time.

With `C=CC(=O)Nc1ccccc1Oc1nc(Nc2ccc(N3CCN(C)CC3)cc2)ncc1Cl` [Compound 2], the “anti-proliferative effect, H358” value with H358 cells is reported as “potent against both lines at very low concentrations”. The “blocking of labeling of TAK1 by 27” value on TAK1 is given as “only partially blocked labeling of TAK1”. Moreover, the “normalization of induced cytokine secretion” value (from here on “normalization”) in [1] (3 μM) is on record as “normalized cytokine secretion”. For the same compound, the “anti-proliferative effect, H23” value in the series on H23 cells is “potent against both lines at very low concentrations”. In [2], the “potentiation of FGF-basic secretion induced by TNFα” value is reported as “potentiated FGF-basic secretion”. Moreover, in the series on KRAS^G12D Ba/F3 cells, the “fold more potent than non-covalent counterpart against KRAS^G12D Ba/F3 cells” value is listed as “approximately 6 fold”.

As to `COc1cc(O)c2c(c1)/C=C/C[C@H](O)[C@H](O)C(=O)/C=C\C[C@H](C)OC2=O` [Compound 5Z7, 5Z-7-oxozeaenol, reference compound], the KinomeScan inhibition score result on panel of 456 kinases is on record as “strong inhibition score against many kinases other than TAK1”. Moreover, the “labeling of TAK1 by 27 after pre-treatment of cells” value on TAK1 is recorded as “did not label TAK1”. The “normalization” value in series [1] (0.6 μM) was “fully normalizing induced cytokine secretion”. The “secretion of FGF-basic in SF activated by TNFα” value in series [3] is “elevated secretion of fibroblast growth factor-basic”.

In the case of `C=CC(=O)Nc1ccccc1Nc1nc(Nc2ccc(N3CCN(C)CC3)cc2)ncc1Cl` [Compound 5], in the series on H358 cells, the “anti-proliferative effect, H358” value was “potent against both lines at very low concentrations”. Moreover, at TAK1, the “labeling of TAK1 by 27 after pre-treatment of cells” value is reported as “did not label TAK1”. For the same compound, the “normalization” value in [1] (0.6 μM) is “fully normalizing induced cytokine secretion”. For the same compound, the “anti-proliferative effect, H23” value with H23 cells is reported as “potent against both lines at very low concentrations”. In addition, the “potentiation of FGF-basic secretion induced by TNFα” value in [2] is on record as “potentiated FGF-basic secretion”. Also, in series [4], the pIC50 is 7.08 to 7.54. Moreover, the values for the inhibition at 1 µM at MAP2K6 and on ZAP70 were -43.1% and -26.6%, respectively.

For the compound `CCC(=O)Nc1ccccc1Oc1nc(Nc2ccc(N3CCN(C)CC3)cc2)ncc1Cl` [Compound 8], the “effect on labeling of TAK1 by 27” value at TAK1 is recorded as “did not have a measurable effect”. Further, in [1] (3 μM), the “normalization” value is “virtually inactive”.

For the compound `CCC(=O)Nc1ccccc1Nc1nc(Nc2ccc(N3CCN(C)CC3)cc2)ncc1Cl` [Compound 9], at TAK1, the “effect on labeling of TAK1 by 27” value is on record as “did not have a measurable effect”.

In the case of `CN1CCN(c2ccc(Nc3ncc(Cl)c(Nc4ccccc4NC(=O)CCl)n3)cc2)CC1` [Compound 10], the “anti-proliferative effect, H358” value in the series with H358 cells was “potent against both lines at very low concentrations”. The “blocking of labeling of TAK1 by 27” value at TAK1 is recorded as “only partially blocked labeling of TAK1”. In the series with H23 cells, the “anti-proliferative effect, H23” value is “potent against both lines at very low concentrations”.

As to `C=CC(=O)Oc1ccccc1Nc1nc(Nc2cccc(N3CCOCC3)c2)ncc1Cl` [Compound 20], the “blocking of labeling of TAK1 by 27” value on TAK1 is reported as “only partially blocked labeling of TAK1”.

Take `C=CC(=O)Nc1ccccc1Oc1nc(Nc2cnn(C(F)F)c2)ncc1Cl` [Compound 23]: the “blocking of labeling of TAK1 by 27” value at TAK1 is recorded as “only partially blocked labeling of TAK1”.

On to `CCC(=O)Nc1ccccc1Oc1nc(Nc2cnn(CCOC)c2)ncc1Cl` [Compound 26], for which, on TAK1, the “effect on labeling of TAK1 by 27” value is “did not have a measurable effect”. In addition, the “normalization” value in series [1] (3 μM) is “virtually inactive”. The pIC50 in the series on SW156 and in the series on PANC-1 was under 4.00 throughout.

Regarding `CCN1CCN(Cc2ccc(NC(=O)c3ccc(C)c(Oc4ccnc5[nH]ccc45)c3)cc2C(F)(F)F)CC1` [NG25, reference compound], in the series with H358 cells, the “anti-proliferative effect, H358” value is given as “insufficient to block proliferation at concentrations lower than 5 μM”. In addition, the “effect on labeling of TAK1 by 27” value on TAK1 is given as “inhibited TAK1 in an irreversible manner”. Also, the “normalization” value in [1] (3 μM) was “normalized cytokine secretion”. In the series on H23 cells, the “anti-proliferative effect, H23” value was “insufficient to block proliferation at concentrations lower than 5 μM”.

Broadly, the inhibition is the relative decrease from the control value, in per cent.
